Where a SMILES comes first, the peptide text is derived from it. [ ]: non-standard residue; d: D form. Leu(5,5,5,5',5',5'-F6) = N[C@@H](CC(C(F)(F)F)C(F)(F)F)C(=O)O

Drawing on ChEMBL document CHEMBL1152280 (J Med Chem, 2008), this text covers Activity and Stability for seven molecules.

The species named for one data set is Mus musculus. In words: Toxicity in C57BL/6 mouse assessed as effect on body weight after 5 days. Format: organism-based. To be noted: in vivo, 120 h.
Data set [1] can be described thus: Stability in presence of DPP4 assessed as peptide degradation after 24 hrs by HPLC. Format: ADME. The essentials:
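Peptides (10 μM) incubated with DPP IV (20 units/L, activity calibrated on Gly-Pro-p-nitroanilide at 410 nm) in 50 mM Tris·HCl, 1 mM EDTA, pH 7.6, 37 °C, sampled over 200 min and up to 24 h. Samples were quenched in 0.2% TFA and run on C18 RP-HPLC (CH3CN/H2O/0.1% TFA, 230 nm). First-order k was fitted from ln[A] versus time, and fragments were identified by ESI-MS.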

As to `CC[C@H](C)[C@H](NC(=O)[C@H](Cc1ccccc1)NC(=O)[C@H](CCC(=O)O)NC(=O)[C@H](CCCCN)NC(=O)[C@H](C)NC(=O)[C@H](C)NC(=O)[C@H](CCC(N)=O)NC(=O)CNC(=O)[C@H](CCC(=O)O)NC(=O)[C@H](CC(C)C)NC(=O)[C@H](Cc1ccc(O)cc1)NC(=O)[C@H](CO)NC(=O)[C@H](CO)NC(=O)[C@@H](NC(=O)[C@H](CC(=O)O)NC(=O)[C@H](CO)NC(=O)[C@@H](NC(=O)[C@H](Cc1ccccc1)NC(=O)[C@@H](NC(=O)CNC(=O)[C@H](CC(C(F)(F)F)C(F)(F)F)NC(=O)[C@H](CC(C(F)(F)F)C(F)(F)F)NC(=O)[C@@H](N)Cc1cnc[nH]1)[C@@H](C)O)[C@@H](C)O)C(C)C)C(=O)N[C@@H](C)C(=O)N[C@@H](Cc1c[nH]c2ccccc12)C(=O)N[C@@H](CC(C)C)C(=O)N[C@H](C(=O)N[C@@H](CCCCN)C(=O)NCC(=O)N[C@@H](CCCNC(=N)N)C(N)=O)C(C)C`, in the data set listed under Mus musculus, the Activity entry is given as “Non-toxic”. Also, the Stability entry in data set [1] is listed as “Stable”.

Turning to `CC[C@H](C)[C@H](NC(=O)[C@H](CC(C(F)(F)F)C(F)(F)F)NC(=O)[C@H](CCC(=O)O)NC(=O)[C@H](CCCCN)NC(=O)[C@H](C)NC(=O)[C@H](C)NC(=O)[C@H](CCC(N)=O)NC(=O)CNC(=O)[C@H](CCC(=O)O)NC(=O)[C@H](CC(C)C)NC(=O)[C@H](Cc1ccc(O)cc1)NC(=O)[C@H](CO)NC(=O)[C@H](CO)NC(=O)[C@@H](NC(=O)[C@H](CC(=O)O)NC(=O)[C@H](CO)NC(=O)[C@@H](NC(=O)[C@H](Cc1ccccc1)NC(=O)[C@@H](NC(=O)CNC(=O)[C@H](CCC(=O)O)NC(=O)[C@H](C)NC(=O)[C@@H](N)Cc1cnc[nH]1)[C@@H](C)O)[C@@H](C)O)C(C)C)C(=O)N[C@@H](C)C(=O)N[C@@H](Cc1c[nH]c2ccccc12)C(=O)N[C@@H](CC(C)C)C(=O)N[C@H](C(=O)N[C@@H](CCCCN)C(=O)NCC(=O)N[C@@H](CCCN=C(N)N)C(=O)O)C(C)C`, the Activity entry in the data set filed under Mus musculus was “Non-toxic”. On to `CC(C)C[C@H](NC(=O)[C@H](Cc1ccc(O)cc1)NC(=O)[C@H](CO)NC(=O)[C@H](CO)NC(=O)[C@@H](NC(=O)[C@H](CC(=O)O)NC(=O)[C@H](CO)NC(=O)[C@@H](NC(=O)[C@H](Cc1ccccc1)NC(=O)[C@@H](NC(=O)CNC(=O)[C@H](CCC(=O)O)NC(=O)[C@H](C)NC(=O)[C@@H](N)Cc1cnc[nH]1)[C@@H](C)O)[C@@H](C)O)C(C)C)C(=O)N[C@@H](CCC(=O)O)C(=O)NCC(=O)N[C@@H](CCC(N)=O)C(=O)N[C@@H](C)C(=O)N[C@@H](C)C(=O)N[C@@H](CCCCN)C(=O)N[C@@H](CCC(=O)O)C(=O)N[C@@H](Cc1ccccc1)C(=O)N[C@@H](CC(C(F)(F)F)C(F)(F)F)C(=O)N[C@@H](C)C(=O)N[C@@H](Cc1c[nH]c2ccccc12)C(=O)N[C@@H](CC(C)C)C(=O)N[C@H](C(=O)N[C@@H](CCCCN)C(=O)NCC(=O)N[C@@H](CCCNC(=N)N)C(N)=O)C(C)C`, for which the Activity entry in the data set listed under Mus musculus is given as “Non-toxic”. Turning to `CC[C@H](C)[C@H](NC(=O)[C@H](Cc1ccccc1)NC(=O)[C@H](CCC(=O)O)NC(=O)[C@H](CCCCN)NC(=O)[C@H](C)NC(=O)[C@H](C)NC(=O)[C@H](CCC(N)=O)NC(=O)CNC(=O)[C@H](CCC(=O)O)NC(=O)[C@H](CC(C)C)NC(=O)[C@H](Cc1ccc(O)cc1)NC(=O)[C@H](CO)NC(=O)[C@H](CO)NC(=O)[C@@H](NC(=O)[C@H](CC(=O)O)NC(=O)[C@H](CO)NC(=O)[C@@H](NC(=O)[C@H](Cc1ccccc1)NC(=O)[C@@H](NC(=O)CNC(=O)[C@H](CCC(=O)O)NC(=O)[C@H](CC(C(F)(F)F)C(F)(F)F)NC(=O)[C@@H](N)Cc1cnc[nH]1)[C@@H](C)O)[C@@H](C)O)C(C)C)C(=O)N[C@@H](C)C(=O)N[C@@H](Cc1c[nH]c2ccccc12)C(=O)N[C@@H](CC(C)C)C(=O)N[C@H](C(=O)N[C@@H](CCCCN)C(=O)NCC(=O)N[C@@H](CCCNC(=N)N)C(N)=O)C(C)C`, the Activity result in the data set filed under Mus musculus is listed as “Non-toxic”. Besides, in data set [1], the Stability entry is recorded as “Stable”. On to `CC[C@H](C)[C@H](NC(=O)[C@H](Cc1ccccc1)NC(=O)[C@H](CCC(=O)O)NC(=O)[C@H](CCCCN)NC(=O)[C@H](C)NC(=O)[C@H](C)NC(=O)[C@H](CCC(N)=O)NC(=O)CNC(=O)[C@H](CCC(=O)O)NC(=O)[C@H](CC(C)C)NC(=O)[C@H](Cc1ccc(O)cc1)NC(=O)[C@H](CO)NC(=O)[C@H](CO)NC(=O)[C@@H](NC(=O)[C@H](CC(=O)O)NC(=O)[C@H](CO)NC(=O)[C@@H](NC(=O)[C@H](Cc1ccccc1)NC(=O)[C@@H](NC(=O)CNC(=O)[C@H](CCC(=O)O)NC(=O)[C@H](C)NC(=O)[C@@H](N)Cc1cnc[nH]1)[C@@H](C)O)[C@@H](C)O)C(C)C)C(=O)N[C@@H](C)C(=O)N[C@@H](Cc1c[nH]c2ccccc12)C(=O)N[C@@H](CC(C(F)(F)F)C(F)(F)F)C(=O)N[C@H](C(=O)N[C@@H](CCCCN)C(=O)NCC(=O)N[C@@H](CCCNC(=N)N)C(N)=O)C(C)C`, for which the Activity entry in the data set filed under Mus musculus was “Non-toxic”. With `CC[C@H](C)[C@H](NC(=O)[C@H](Cc1ccccc1)NC(=O)[C@H](CCC(=O)O)NC(=O)[C@H](CCCCN)NC(=O)[C@H](C)NC(=O)[C@H](C)NC(=O)[C@H](CCC(N)=O)NC(=O)CNC(=O)[C@H](CCC(=O)O)NC(=O)[C@H](CC(C)C)NC(=O)[C@H](Cc1ccc(O)cc1)NC(=O)[C@H](CO)NC(=O)[C@H](CO)NC(=O)[C@@H](NC(=O)[C@H](CC(=O)O)NC(=O)[C@H](CO)NC(=O)[C@@H](NC(=O)[C@H](Cc1ccccc1)NC(=O)[C@@H](NC(=O)[C@H](CC(C(F)(F)F)C(F)(F)F)NC(=O)[C@H](CCC(=O)O)NC(=O)[C@H](C)NC(=O)[C@@H](N)Cc1cnc[nH]1)[C@@H](C)O)[C@@H](C)O)C(C)C)C(=O)N[C@@H](C)C(=O)N[C@@H](Cc1c[nH]c2ccccc12)C(=O)N[C@@H](CC(C)C)C(=O)N[C@H](C(=O)N[C@@H](CCCCN)C(=O)NCC(=O)N[C@@H](CCCN=C(N)N)C(N)=O)C(C)C`, in the data set listed under Mus musculus, the Activity entry is listed as “Non-toxic”.

Consider `CC[C@H](C)[C@H](NC(=O)[C@H](Cc1ccccc1)NC(=O)[C@H](CCC(=O)O)NC(=O)[C@H](CCCCN)NC(=O)[C@H](C)NC(=O)[C@H](C)NC(=O)[C@H](CCC(N)=O)NC(=O)CNC(=O)[C@H](CCC(=O)O)NC(=O)CNC(=O)[C@H](CC(C)C)NC(=O)[C@H](Cc1ccc(O)cc1)NC(=O)[C@H](CO)NC(=O)[C@H](CO)NC(=O)[C@@H](NC(=O)[C@H](CC(=O)O)NC(=O)[C@H](CO)NC(=O)[C@@H](NC(=O)[C@H](Cc1ccccc1)NC(=O)[C@@H](NC(=O)CNC(=O)[C@H](CC(C(F)(F)F)C(F)(F)F)NC(=O)[C@H](C)NC(=O)[C@@H](N)Cc1cnc[nH]1)[C@@H](C)O)[C@@H](C)O)C(C)C)C(=O)N[C@@H](C)C(=O)N[C@@H](Cc1c[nH]c2ccccc12)C(=O)N[C@@H](CC(C)C)C(=O)N[C@H](C(=O)N[C@@H](CCCCN)C(=O)NCC(=O)N[C@@H](CCCNC(=N)N)C(N)=O)C(C)C` (H-HA[Leu(5,5,5,5',5',5'-F6)]GTFTSDVSSYLGEGQAAKEFIAWLVKGR-NH2), for which the Activity entry in the data set listed under Mus musculus is “Non-toxic”.
